Measurements from paper PMC7583042 (Free radical biology & medicine, 2019).
Values joined by “and” are separate entries in the source; they are usually repeats but may differ in a detail not shown here. Equal values may be shown once. “Also recorded” adds a separate entry of the source. Read-outs that look alike come from different tables or passages of the source.

Tests used:
SmTGR WT [1] = molecular target: T1, SmTGR WT (Schistosoma mansoni, UniProt Q962Y6); test: biochemical; assay type: biochemical
human GR = molecular target: T2, human GR (Homo sapiens, UniProt P00390); test: biochemical; assay type: biochemical; details: for inhibition of Human GR @ 2 mM: 2 mM compound; for Apparent IC50 Human GR: 15 min preincubation with NADPH
T2 sequence (P00390 1-479 isoform P00390-2): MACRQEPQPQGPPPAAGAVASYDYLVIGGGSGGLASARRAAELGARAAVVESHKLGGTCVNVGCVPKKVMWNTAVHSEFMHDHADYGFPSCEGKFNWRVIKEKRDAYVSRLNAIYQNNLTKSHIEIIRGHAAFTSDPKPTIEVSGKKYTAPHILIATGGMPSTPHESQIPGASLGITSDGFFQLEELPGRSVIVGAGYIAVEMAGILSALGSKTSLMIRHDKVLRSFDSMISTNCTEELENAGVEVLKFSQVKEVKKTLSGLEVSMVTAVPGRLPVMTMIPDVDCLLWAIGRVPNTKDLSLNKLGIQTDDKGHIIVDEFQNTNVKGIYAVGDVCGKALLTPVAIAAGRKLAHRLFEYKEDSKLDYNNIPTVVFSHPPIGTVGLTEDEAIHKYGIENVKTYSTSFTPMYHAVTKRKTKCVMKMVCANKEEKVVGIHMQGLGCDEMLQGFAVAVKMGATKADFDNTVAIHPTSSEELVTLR

Adult S. mansoni = test: Ex vivo cultured adult worm survival; assay type: cell-based, Schistosoma mansoni; details: ex vivo culture
How it was run: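 Adult worms were isolated from infected mice and held 24 h in RPMI with 10% fetal calf serum, 10 mM glutamine and 1× penicillin/streptomycin. Test compound was then added to the medium at 10 or 50 μM. Worms were observed daily and scored dead when no movement was seen after several minutes' observation. Percentage dead is reported at 144 h.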

Larval S. mansoni = test: Ex vivo cultured larval worm survival; assay type: cell-based, Schistosoma mansoni; details: ex vivo culture
How it was run: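 Schistosomula were made by mechanical transformation of cercariae shed from infected Biomphalaria glabrata, then isolated on a Percoll gradient. They were cultured 24 h in M-199 with 10% fetal calf serum before test compound was added at 10 μM. Daily observation scored larvae dead when motionless for several minutes. Percentage dead is reported at 120 h.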

Rat TrxR = details: ref bioassay AID 588453, cited from earlier work; for IC50: read-out: Apparent IC50 Rat TrxR
[2] = system: human glutathione S-transferase Ω−1 (GSTO1); details: ref bioassay AID 66188991; cited from earlier work
[3] = pKa of the amine named in the cell; source not stated; cited from earlier work
SmTGR-U597C [4] = molecular target: SmTGR-U597C (Schistosoma mansoni, UniProt Q962Y6); test: biochemical
SmTGR-U597C [5] = test: biochemical; details: 15 min
SmTGR WT [6] = molecular target: SmTGR WT (Schistosoma mansoni, UniProt Q962Y6, X597U); assay type: biochemical; details: global fitting of time dependent inactivation
SmTGR-E330A/D334A [7] = molecular target: T3, SmTGR-E330A/D334A (Schistosoma mansoni, UniProt Q962Y6, D334A/E330A); test: Time dependent inactivation of SmTGR-E330A/D334A; assay type: biochemical; details: global fitting of time dependent inactivation
[8] = oQM-thiol adduct formation with Cys and GSH followed by RP-HPLC/MS; assay type: physicochemical; details: pH 7.4, ambient temperature
How it was run: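 Test compound (1 mM) was incubated alone or with 1 mM Cys and GSH in 5 mM sodium phosphate, pH 7.4 (also pH 8.3), at ambient temperature. Aliquots were injected at time intervals onto C18 RP-HPLC, eluting with a 0–100% acetonitrile gradient in 0.1% formic acid. Peaks were identified by ESI-MS and CID MS/MS (−4.0 kV, m/z 125–2,000, 260 °C capillary).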

SmTGR-E330A/D334A [9] = molecular target: T3, SmTGR-E330A/D334A; test: SmTGR-E330A/D334A mutant inhibition, DTNB assay; assay type: biochemical
SmTGR WT [10] = assay type: biochemical, Schistosoma mansoni
SmTGR WT [11] = molecular target: T1, SmTGR WT; test: NADPH oxidase activity of inhibited enzyme; assay type: biochemical; details: 50 μM inhibitor, 30 min, pyrogallol red
[12] = read-out: Apparent IC50 TGR, 15 min preincubation, NADPH present
[13] = read-out: IC50 (Table 2), SmTGR value repeated in Table 2

CN(Cc1ccccc1)Cc1c(O)ccc2ccccc12 [Compound 3]
IC50 (SmTGR WT [1]; [12]): 0.84 ± 0.03 µM | IC50 (SmTGR WT [1]; [13]): 0.84 ± 0.03 µM | inhibition of Human GR @ 2 mM (human GR): 20% inhibition @ 2 mM | Adult S. mansoni (144 h) 10 μM, worms dead (Adult S. mansoni): 0% dead | Adult S. mansoni (144 h) 50 μM, worms dead (Adult S. mansoni): 24 % dead | Larval S. mansoni (120 h) 10 μM, worms dead (Larval S. mansoni): 19% dead | Apparent IC50 Rat TrxR (Rat TrxR): inactive | Apparent IC50 GSTO1 [2]: inactive

Oc1ccc2ccccc2c1CN1CCCCC1 [Compound 7]
IC50 (SmTGR WT [1]; [12]): 57.6 ± 4.57 µM | Apparent IC50 Human GR (human GR): inactive | Apparent IC50 Rat TrxR (Rat TrxR): inactive | pka of the leaving group upon oQM formation [3]: 11.2 (piperidine)

Oc1ccc2ccccc2c1CN1CCOCC1 [Compound 1, 1-(Morpholin-4-ylmethyl)-2-naphthol]
IC50 (SmTGR WT [1]): 0.61 ± 0.09 µM | IC50 (human GR): 71 ± 11.7 µM | IC50 (SmTGR-U597C [4]): 100 µM | fold higher apparent IC50 for SmTGR-U597C than for WT (SmTGR-U597C [5]): 200 fold | second order rate constant for inhibition of SmTGR WT (SmTGR WT [6]): 1830 M⁻¹ s⁻¹ | second order rate constant for inhibition of SmTGR E330/D334 (SmTGR-E330A/D334A [7]): 1300 M⁻¹ s⁻¹ | Adult S. mansoni (144 h) 10 μM, worms dead (Adult S. mansoni): 8% dead | Adult S. mansoni (144 h) 50 μM, worms dead (Adult S. mansoni): 13 % dead | time to generate comparable amounts of oQM-thiol adduct [8]: 1 h | IC50 (Rat TrxR): 10 µM | Apparent IC50 GSTO1 [2]: not detected; also recorded: inactive | pka of the leaving group upon oQM formation [3]: 8.3 (morpholine)

CCOC(=O)N1CCN(Cc2c(O)ccc3ccccc23)CC1 [Compound 2]
IC50 (SmTGR WT [1]; [12]): 0.65 ± 0.12 µM | IC50 (SmTGR WT [1]; [13]): 0.65 ± 0.12 µM | inhibition of Human GR @ 2 mM (human GR): 35% inhibition @ 2 mM | Adult S. mansoni (144 h) 50 μM, worms dead (Adult S. mansoni): 5% dead | IC50 (Rat TrxR): 12.6 µM | Apparent IC50 GSTO1 [2]: inactive

Oc1ccc2ccccc2c1CN1CCCC1 [Compound 6]
IC50 (SmTGR WT [1]; [12]): 28.8 ± 5.37 µM | Apparent IC50 Human GR (human GR): inactive | Adult S. mansoni (144 h) 50 μM, worms dead (Adult S. mansoni): 0% dead | Apparent IC50 Rat TrxR (Rat TrxR): inactive | Apparent IC50 GSTO1 [2]: inactive | pka of the leaving group upon oQM formation [3]: 11.2 (pyrolidine)

CN(C)Cc1c(O)ccc2ccccc12 [Compound 4, 1-[(Dimethylamino)methyl]-2-naphthol]
IC50 (SmTGR WT [1]): 11.2 ± 1.9 µM | inhibition of SmTGR WT at pH 6.4 (SmTGR WT [1]; pH 6.4, data not shown): low micromolar range | IC50 (human GR): 1830 µM | IC50 (SmTGR-E330A/D334A [9]): 44 ± 4.9 µM | fold higher inhibitor concentration needed for E330A/D334A than for WT (SmTGR-E330A/D334A [9]; same degree of inhibition): 4 fold | IC50 (SmTGR-U597C [4]): 2000 µM | fold higher apparent IC50 for SmTGR-U597C than for WT (SmTGR-U597C [5]): 200 fold | second order rate constant for inhibition of SmTGR WT (SmTGR WT [6]): 45.8 M⁻¹ s⁻¹ | difference in inhibition rate between WT and E330A/D334A (SmTGR WT [10]; compound at 2 μM): about 360 fold | WT inhibited faster than E330A/D334A (SmTGR WT [10]; compound at 20 μM): 3 times | second order rate constant for inhibition of SmTGR E330/D334 (SmTGR-E330A/D334A [7]): 14.7 M⁻¹ s⁻¹ | induction of NADPH oxidase activity in the inhibited WT enzyme (SmTGR WT [11]): able to induce | Adult S. mansoni (144 h) 10 μM, worms dead (Adult S. mansoni): 0% dead | time to generate comparable amounts of oQM-thiol adduct [8]: 24 h | IC50 (Rat TrxR): 31 µM and 31.6 µM | Apparent IC50 GSTO1 [2]: not detected; also recorded: inactive | pka of the leaving group upon oQM formation [3]: 11 (dimethylamine)

Oc1ccc2ccccc2c1CN1CC=C(c2ccccc2)CC1 [Compound 5]
IC50 (SmTGR WT [1]; [12]): 11.9 ± 3.57 µM | Apparent IC50 Human GR (human GR): inactive | Apparent IC50 Rat TrxR (Rat TrxR): inactive | Apparent IC50 GSTO1 [2]: inactive
